We go through one compound from PMC6645658 (ACS Omega, 2017).

The data set is described as follows: In vivo rat BBB penetration. The method, boiled down: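 Rats were dosed iv, and plasma and brain tissue were sampled at 0.25 h after dosing. Plasma concentration is in ng/mL and brain concentration in ng/g. Kp-unbound was derived using the unbound fractions measured in rat plasma and rat brain tissue, and was used to judge blood-brain barrier penetration.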

Broadly, the Kp is the ratio of the level in a tissue or fluid to that in plasma or blood. Turning to `COc1ccsc1CNCC[C@@]1(c2ccccn2)CCOC2(CCCC2)C1` [TRV130, [(3-methoxythiophen-2-yl)methyl]({2-[(9R)-9-(pyridine-2yl)-6-oxaspiro-[4,5]decan-9-yl]ethyl})amine], where the note is “brain, iv”, the concentration at 0.25 h turned out to be 315 ng/g. Where the note is “brain/plasma, intravenous”, this compound returned a Kp at 0.25 h of 0.936.
